Source: ChEMBL document CHEMBL3616442, “Unconventional Knoevenagel-type indoles: Synthesis and cell-based studies for the identification of pro-apoptotic agents” (Eur J Med Chem, 2015)

Experiments:
CCRF-CEM [1] = experiment: Growth inhibition of human CCRF-CEM cells after 48 hrs by sulforhodamine B assay; format: functional
Outline: (§1)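 NCI 60-cell-line screen. Compounds tested at five 10-fold dilutions from 10^-4 to 10^-8 M. Cells exposed for the last 48 h of a 72 h incubation, growth estimated by sulforhodamine B protein assay. GI50 is the concentration giving 50% growth inhibition. Values beyond the tested range are expressed as greater or lesser than the extreme concentration.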

A549 = experiment: Growth inhibition of human A549 cells after 48 hrs by sulforhodamine B assay; format: functional; conditions: A549, 48 h; outline: as §1
NCI-H226 = experiment: Growth inhibition of human NCI-H226 cells after 48 hrs by sulforhodamine B assay; format: functional; conditions: NCI-H226, 48 h; outline: as §1
[2] = Growth inhibition of human HCC2998 cells after 48 hrs by sulforhodamine B assay; format: functional; conditions: HCC 2998, 48 h; outline: as §1
HCT-15 = experiment: Growth inhibition of human HCT15 cells after 48 hrs by sulforhodamine B assay; format: functional; conditions: HCT-15, 48 h; outline: as §1
[3] = Growth inhibition of human SF539 cells after 48 hrs by sulforhodamine B assay; format: functional; conditions: SF-539, 48 h
SNB-75 = experiment: Growth inhibition of human SNB75 cells after 48 hrs by sulforhodamine B assay; format: functional; conditions: SNB-75, 48 h
SK-MEL-5 = experiment: Growth inhibition of human SK-MEL-5 cells after 48 hrs by sulforhodamine B assay; format: functional; conditions: SK-MEL-5, 48 h
UACC-257 = experiment: Growth inhibition of human UACC257 cells after 48 hrs by sulforhodamine B assay; format: functional; conditions: UACC-257, 48 h
UACC-62 = experiment: Growth inhibition of human UACC62 cells after 48 hrs by sulforhodamine B assay; format: functional; conditions: UACC-62, 48 h
IGROV-1 = experiment: Growth inhibition of human IGROV1 cells after 48 hrs by sulforhodamine B assay; format: functional; conditions: IGROV-1, 48 h; outline: as §1
OVCAR-3 = experiment: Growth inhibition of human OVCAR3 cells after 48 hrs by sulforhodamine B assay; format: functional; conditions: OVCAR-3, 48 h; outline: as §1
OVCAR-8 = experiment: Growth inhibition of human OVCAR8 cells after 48 hrs by sulforhodamine B assay; format: functional; conditions: OVCAR-8, 48 h
786-0 = experiment: Growth inhibition of human 786-0 cells after 48 hrs by sulforhodamine B assay; format: functional; conditions: 786-0, 48 h; outline: as §1
A498 = experiment: Growth inhibition of human A498 cells after 48 hrs by sulforhodamine B assay; format: functional; conditions: A498, 48 h; outline: as §1
[4] = Growth inhibition of human RXF393 cells after 48 hrs by sulforhodamine B assay; format: functional; conditions: RXF 393, 48 h
TK-10 = experiment: Growth inhibition of human TK10 cells after 48 hrs by sulforhodamine B assay; format: functional; conditions: TK-10, 48 h
[5] = Growth inhibition of human Hs 578T cells after 48 hrs by sulforhodamine B assay; format: functional; outline: as §1
HL-60 [6] = experiment: Antiproliferative activity against human HL60 cells after 3 days incubation by alamar blue method; format: functional; conditions: for GI50: HL-60, 72 h
Outline: (§2)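 HL-60 and K562 grown in RPMI 1640, MCF-7 in DMEM, each with 10% FCS, penicillin G and streptomycin. Seeded at 4x10⁴ (HL-60, K562) or 2x10⁴ (MCF-7) cells per well with serial compound dilutions, incubated 3 days at 37 °C. Alamar blue added for 3 h at 37 °C in the dark, fluorescence read at ex 544/em 590 nm. IC50 versus untreated controls by linear regression.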

K562 [7] = experiment: Antiproliferative activity against human K562 cells after 3 days incubation by alamar blue method; format: functional; conditions: for GI50: K562, 72 h; outline: as §2
MCF7 [8] = experiment: Antiproliferative activity against human MCF7 cells after 3 days incubation by alamar blue method; format: functional; conditions: for GI50: MCF7, 72 h; outline: as §2
HL-60 [9] = experiment: Induction of apoptosis in human HL60 cells by propidium iodide staining based flow cytometric analysis; format: functional; conditions: TDE = time-dependent effect
Outline: (§3)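 After treatment, cells harvested, fixed in ice-cold 70% ethanol at 4 °C, stained 30 min at 37 °C in the dark with 100 µg/mL propidium iodide plus 10 µg/mL RNase A; 10,000 gated cells analysed at 488 nm with debris excluded; apoptosis followed over time; mean ± S.E.M. of three independent experiments run in triplicate.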

K562 [10] = experiment: Induction of apoptosis in human K562 cells by propidium iodide staining based flow cytometric analysis; format: functional; outline: as §3
MCF7 [11] = experiment: Induction of apoptosis in human MCF7 cells by propidium iodide staining based flow cytometric analysis; format: functional; conditions: TDE = time-dependent effect; outline: as §3
CCRF-CEM [12] = experiment: Cytotoxicity against human CCRF-CEM cells after 96 hrs by MTT assay; format: functional, cell-based
Outline: (§4)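 ATCC cell lines, mycoplasma-free by Hoechst staining. Haematological lines in RPMI-1640, solid-tumour and normal fibroblast lines in their own media, all with 10% FCS and antibiotics, at 37 °C in 5% CO₂. Compounds added as serial dilutions from a 100 mM DMSO stock diluted in medium. Viability by MTT after 96 h at 37 °C. Mean ± SD of three independent determinations.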

WIL2-NS = experiment: Cytotoxicity against human WIL2-NS cells after 96 hrs by MTT assay; format: functional, cell-based; outline: as §4
CCRF-SB = experiment: Cytotoxicity against human CCRF-SB cells after 96 hrs by MTT assay; format: functional, cell-based; outline: as §4
MRC5 = experiment: Cytotoxicity against human MRC5 cells after 96 hrs by MTT assay; format: cell-based; conditions: MRC5, 96 h; outline: as §4
[13] = Cytotoxicity against human CRL7065 cells after 96 hrs by MTT assay; format: cell-based; conditions: CRL-7065, 96 h; outline: as §4
SK-MEL-28 = experiment: Cytotoxicity against human SK-MEL-28 cells after 96 hrs by MTT assay; format: functional, cell-based; conditions: SK-MEL-28, 96 h; outline: as §4
[14] = Cytotoxicity against human SKMES1 cells after 96 hrs by MTT assay; format: functional, cell-based; conditions: SK-MES-1, 96 h; outline: as §4
DU-145 = experiment: Cytotoxicity against human DU145 cells after 96 hrs by MTT assay; format: functional, cell-based; conditions: DU-145, 96 h; outline: as §4
HepG2 = experiment: Cytotoxicity against human HepG2 cells after 96 hrs by MTT assay; format: functional, cell-based; conditions: HepG2, 96 h; outline: as §4
MCF7 [15] = experiment: Cytotoxicity against human MCF7 cells after 96 hrs by MTT assay; format: functional, cell-based; conditions: MCF7, 96 h; outline: as §4

Structure (SMILES) | GI50 (CCRF-CEM [1]) [µM] | GI50 (A549) [µM] | GI50 (NCI-H226) [µM] | GI50 [2] [µM] | GI50 (HCT-15) [µM] | GI50 [3] [µM] | GI50 (SNB-75) [µM] | GI50 (SK-MEL-5) [µM] | GI50 (UACC-257) [µM] | GI50 (UACC-62) [µM] | GI50 (IGROV-1) [µM] | GI50 (OVCAR-3) [µM] | GI50 (OVCAR-8) [µM] | GI50 (786-0) [µM] | GI50 (A498) [µM] | GI50 [4] [µM] | GI50 (TK-10) [µM] | GI50 [5] [µM] | also measured
CCOC(=O)C(=Cc1c(-c2ccccc2)[nH]c2ccccc12)C(=O)OCC | 2.6 | 6.4 | 11.4 | 10.1 | 4.1 | 14.5 | 7 | 3.8 | 7.5 | 4.6 | 5.7 | 4.2 | 4.1 | 12.9 | 16.9 | 3.7 | 13.6 | 3.8 | –
CC(=O)/C(=C\c1c(-c2ccccc2)[nH]c2ccccc12)S(=O)(=O)c1ccccc1 | 1.4 | 7.2 | 1.9 | 1.4 | 0.836 | 1.3 | 1.7 | 0.832 | 2.2 | 1 | 1.5 | 1.6 | 2.5 | 1.6 | 2 | 1.3 | 3.8 | 5 | –
CC(=O)/C(=C\c1c(-c2ccccc2)[nH]c2ccccc12)S(C)(=O)=O | 4.7 | 7.3 | 27.1 | 8 | 2 | 1.9 | 1.5 | 1.9 | 43.8 | 3.2 | 8.3 | 2.3 | 5.2 | 3.5 | 3.9 | 2.6 | 13.5 | 1.6 | Activity (HL-60 [6]): Dose-dependent effect; GI50 (HL-60 [6]): 2.57 µM; Activity (K562 [7]): Dose-dependent effect; GI50 (K562 [7]): 7.71 µM; Activity (MCF7 [8]): Dose-dependent effect; GI50 (MCF7 [8]): > 10 µM; Activity (HL-60 [9]): tde; Activity (K562 [10]; TDE = time-dependent effect): tde; Activity (MCF7 [11]): tde
N#C/C(=C\c1c(-c2ccccc2)[nH]c2ccccc12)S(=O)(=O)c1ccccc1 | 2.6 | 3.7 | 4.1 | 10.9 | 1.1 | 2.5 | 1.7 | 1.82 | 18.2 | 2.6 | 3.3 | 1.4 | 6 | 9.2 | 11 | 3.6 | 5.6 | 23.6 | –
COc1ccc2[nH]c(-c3ccccc3)c(/C=C(\C#N)S(=O)(=O)c3ccccc3)c2c1 | 6.5 | 6 | 9.4 | 18.7 | 4 | 5.5 | 5.9 | 3.1 | 4.9 | 3.8 | 4.8 | 5 | 7.8 | 6.1 | 9.3 | – | 17.5 | 7.6 | EC50 (CCRF-CEM [12]): 1.5 µM; EC50 (WIL2-NS): 2.8 µM; EC50 (CCRF-SB): 1.9 µM; EC50 (MRC5): 14 µM; EC50 [13]: 11 µM; EC50 (SK-MEL-28): 10 µM; EC50 [14]: 12 µM; EC50 (DU-145): 10 µM; EC50 (HepG2): 9.6 µM; EC50 (MCF7 [15]): 12 µM
COc1ccc(-c2[nH]c3ccccc3c2C=C(C#N)C#N)cc1 | 0.352 | 0.7 | 1.1 | 0.751 | 0.593 | 0.263 | 0.418 | 0.35 | 0.424 | 0.357 | 1.4 | 0.265 | 1.2 | 0.72 | 0.458 | 0.518 | 0.925 | 0.241 | Activity (HL-60 [6]): Dose-dependent effect; GI50 (HL-60 [6]): 1.08 µM; Activity (K562 [7]): Dose-dependent effect; GI50 (K562 [7]): 4.78 µM; Activity (MCF7 [8]): Dose-dependent effect; GI50 (MCF7 [8]): > 10 µM; Activity (HL-60 [9]): tde; Activity (K562 [10]): 44.4%; Activity (K562 [10]; TDE = time-dependent effect): tde; Activity (MCF7 [11]): tde
COC(=O)/C(=C\c1c(-c2ccccc2)[nH]c2ccccc12)S(C)(=O)=O | 7.6 | 5.3 | 5 | 8.8 | 2.4 | 3.1 | 2.3 | – | 11.2 | 3.3 | 1.7 | 1.9 | 6.3 | 7.5 | 6.6 | 7.2 | 7.7 | 3.5 | –
COc1ccc2[nH]c(-c3ccccc3)c(C=C(C#N)C#N)c2c1 | 3.4 | 7 | 3.5 | 6.1 | 3.2 | 2.9 | 2.8 | 2.9 | 30 | 2.5 | 8.4 | 3.1 | 7.7 | 6.6 | 2 | 9.8 | 5.1 | 2.4 | –
COc1ccc(-c2[nH]c3ccc(OC)cc3c2/C=C(\C#N)S(=O)(=O)c2ccccc2)cc1 | 1.3 | 2.8 | 3.7 | 2 | 0.632 | 0.51 | 0.612 | 0.319 | 46.1 | 0.66 | 10.6 | 0.359 | 3.1 | 2.1 | – | – | 5 | 0.538 | EC50 (CCRF-CEM [12]): 0.3 µM; EC50 (WIL2-NS): 0.5 µM; EC50 (CCRF-SB): 0.3 µM; EC50 (MRC5): 22 µM; EC50 [13]: > 100 µM; EC50 (SK-MEL-28): > 100 µM; EC50 [14]: > 100 µM; EC50 (DU-145): 3 µM; EC50 (HepG2): 6.4 µM; EC50 (MCF7 [15]): 40 µM
N#CC(C#N)=Cc1c(-c2ccccc2)[nH]c2ccccc12 | 2.4 | 4.6 | 4.1 | 10.4 | 0.971 | 2.1 | 2 | 1.1 | 28.1 | 2.6 | 0.757 | 1.8 | 6 | 8.6 | 3 | 3.3 | 5.3 | 2.3 | –
